Data: ChEMBL document CHEMBL1135584, “2-Amino-6-arylthio-9-[2-(phosphonomethoxy)ethyl]purine bis(2,2,2-trifluoroethyl) esters as novel HBV-specific antiviral reagents” (J Med Chem, 2002)

Legend:
[1] = Cytotoxic concentration of compound required for 50% extinction of HuH-6 cells; type: functional; conditions: Homo sapiens
Method in brief: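 HuH-6 cells (parent of HB611) seeded at 1 × 10⁵ cells/mL, cultured 3 days at 37 °C, 5% CO₂ in DMEM with 10% FBS plus compound; MTS added, further 2 h at 37 °C; viability by absorbance at 490 nm; CC50 determined.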

Hepatitis B virus = test: Concentration required to inhibit 50% of cytoplasmic HBV-DNA synthesis
Human alphaherpesvirus 1 = test: Anti-HSV-1 activity of the compound; type: functional, organism-based

SMILES | CC50 [1] | IC50 (Hepatitis B virus) | IC50 (Human alphaherpesvirus 1)
COc1cccc(Sc2nc(N)nc3c2ncn3CCOCP(=O)(OCC(F)(F)F)OCC(F)(F)F)c1 | > 1000 µM | 0.04 µM | 
Cc1cccc(Sc2nc(N)nc3c2ncn3CCOCP(=O)(OCC(F)(F)F)OCC(F)(F)F)c1 | 150 µM | 0.09 µM | 
CCCOc1ccc(Sc2nc(N)nc3c2ncn3CCOCP(=O)(OCC(F)(F)F)OCC(F)(F)F)cc1 | 250 µM | 0.87 µM | 
Cc1ccccc1Sc1nc(N)nc2c1ncn2CCOCP(=O)(OCC(F)(F)F)OCC(F)(F)F | 340 µM | 0.08 µM | 
Nc1nc(Sc2ccc3ccccc3c2)c2ncn(CCOCP(=O)(OCC(F)(F)F)OCC(F)(F)F)c2n1 | 198 µM | 0.09 µM | 
Cc1ccc(Sc2nc(N)nc3c2ncn3CCOCP(=O)(OCC(F)(F)F)OCC(F)(F)F)cc1 | 110 µM | 0.06 µM | 
Nc1nc(Sc2ccccc2)c2ncn(CCOCP(=O)(OCC(F)(F)F)OCC(F)(F)F)c2n1 | > 1000 µM | 0.05 µM | 25 µM
Nc1nc(Sc2ccc([N+](=O)[O-])cc2)c2ncn(CCOCP(=O)(OCC(F)(F)F)OCC(F)(F)F)c2n1 | 380 µM | 0.52 µM | 
CCc1ccc(Sc2nc(N)nc3c2ncn3CCOCP(=O)(OCC(F)(F)F)OCC(F)(F)F)cc1 | 170 µM | 0.4 µM | 
Nc1nc(Sc2ccc(OC(F)(F)F)cc2)c2ncn(CCOCP(=O)(OCC(F)(F)F)OCC(F)(F)F)c2n1 | 820 µM | 0.06 µM | 
CCOc1ccc(Sc2nc(N)nc3c2ncn3CCOCP(=O)(OCC(F)(F)F)OCC(F)(F)F)cc1 | > 1000 µM | 0.64 µM | 
CCCCOc1ccc(Sc2nc(N)nc3c2ncn3CCOCP(=O)(OCC(F)(F)F)OCC(F)(F)F)cc1 | 260 µM | > 1 µM | 
CC(C)c1ccc(Sc2nc(N)nc3c2ncn3CCOCP(=O)(OCC(F)(F)F)OCC(F)(F)F)cc1 | 170 µM | 0.98 µM | 
COc1ccc(Sc2nc(N)nc3c2ncn3CCOCP(=O)(O)OCC(F)(F)F)cc1 |  | 0.07 µM | 
Nc1nc(Sc2ccc(Cl)cc2)c2ncn(CCOCP(=O)(OCC(F)(F)F)OCC(F)(F)F)c2n1 | 62 µM | 0.12 µM | 
CC(C)COc1ccc(Sc2nc(N)nc3c2ncn3CCOCP(=O)(OCC(F)(F)F)OCC(F)(F)F)cc1 | 100 µM | 0.84 µM | 
CC(C)Oc1ccc(Sc2nc(N)nc3c2ncn3CCOCP(=O)(OCC(F)(F)F)OCC(F)(F)F)cc1 | 350 µM | 0.29 µM | 
COc1ccccc1Sc1nc(N)nc2c1ncn2CCOCP(=O)(OCC(F)(F)F)OCC(F)(F)F | > 1000 µM | 0.08 µM | 
Nc1ncnc2c1ncn2CCOCP(=O)(O)O [ADEFOVIR] | > 1000 µM | 0.2 µM | 
COc1ccc(Sc2nc(N)nc3c2ncn3CCOCP(=O)(OCC(F)(F)F)OCC(F)(F)F)cc1 [ALAMIFOVIR] | > 1000 µM | 0.03 µM | 
Nc1ccn([C@@H]2CS[C@H](CO)O2)c(=O)n1 [LAMIVUDINE] | > 1000 µM | 2.2 µM | 
